Laboratory results reported in ChEMBL document CHEMBL4715912, “Discovery of a novel series of indolinylpyrimidine-based GPR119 agonists: Elimination of ether-a-go-go-related gene liability using a hydrogen bond acceptor-focused approach” (Bioorg Med Chem, 2021).

Experiments:
[1] = target: T1, Glucose-dependent insulinotropic receptor (Rattus norvegicus, UniProt Q7TQN8); test: Agonist activity at rat GPR119 expressed in CHO cells co-expressing cyclic AMP response element incubated for 2 hrs by steady-glo luciferase assay; assay type: cell-based
T1 sequence (Q7TQN8 whole entry): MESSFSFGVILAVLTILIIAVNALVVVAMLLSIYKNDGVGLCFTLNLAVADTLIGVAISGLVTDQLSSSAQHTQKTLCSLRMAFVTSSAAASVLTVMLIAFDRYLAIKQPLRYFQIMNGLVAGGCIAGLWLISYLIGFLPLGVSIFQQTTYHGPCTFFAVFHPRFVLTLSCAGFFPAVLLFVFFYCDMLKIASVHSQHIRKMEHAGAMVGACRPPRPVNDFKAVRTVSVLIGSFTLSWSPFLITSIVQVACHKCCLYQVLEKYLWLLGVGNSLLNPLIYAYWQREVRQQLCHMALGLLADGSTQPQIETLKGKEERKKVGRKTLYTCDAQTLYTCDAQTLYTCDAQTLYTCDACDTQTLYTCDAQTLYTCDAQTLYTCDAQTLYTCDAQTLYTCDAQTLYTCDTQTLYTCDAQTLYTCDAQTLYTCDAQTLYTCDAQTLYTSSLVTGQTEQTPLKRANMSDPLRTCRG
Summary of the method: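 Rat GPR119-expressing cells, cAMP-induced luciferase read with Steady-Glo after 2 h compound exposure in MEM α/HEPES/BSA buffer. Activity scaled between vehicle and a 10 µM reference agonist; EC50 mean of n = 2.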

[2] = Partition coefficient, logD between 1-octanol and pH 7.4 aqueous buffer by chromatographic analysis; assay type: physicochemical; settings: 1-octanol/pH 7.4 aqueous buffer
Summary of the method: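 LogD at pH 7.4, octanol/aqueous buffer partition, estimated by a chromatographic method adapted from a published procedure.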

[3] = Intrinsic clearance in rat liver microsomes at 1 uM measured after 15 to 30 mins in presence of NADPH generating system by LC/MS/MS analysis; assay type: ADME, Microsome; settings: time 15-30 min, read-out: CLH
Summary of the method: (§1)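 Human or rat liver microsomes at 0.2 mg/mL protein in 50 mM potassium phosphate pH 7.4 with 1 µM compound; reaction started with NADPH-generating system (5 mM MgCl2, 5 mM glucose-6-phosphate, 0.5 mM β-NADP+, 1.5 units/mL G6PDH). Stopped with acetonitrile at 15 and 30 min, parent by LC/MS/MS; rate from concentration–time slope, expressed as µL/min/mg.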

[4] = Intrinsic clearance in human liver microsomes at 1 uM measured after 15 to 30 mins in presence of NADPH generating system by LC/MS/MS analysis; assay type: ADME, Microsome; settings: time 15-30 min, read-out: CLH; summary of the method: as §1

CC(C)c1noc(N2CCC(Oc3cc(N4CCc5cc(N6CCC[C@H](O)C6=O)ccc54)ncn3)CC2)n1
EC50 [1]: 120 nM | logD [2]: 3.3 | microsomal CLint at 1 µM [3]: 1 µL/min/mg | microsomal CLint at 1 µM [4]: 9 µL/min/mg
